According to ChEMBL document CHEMBL5143748, “Quinolines and Oxazino-quinoline Derivatives as Small Molecule GLI1 Inhibitors Identified by Virtual Screening” (ACS Med Chem Lett, 2022):
Activity calls are given as the source filed them. No cut-off for these calls is given here.

What was measured:
NIH3T3 = assay: Inhibition of hedgehog signalling in SAG-induced mouse NIH3T3 cells assessed as decrease in GLI1 protein expression level at 1 uM for 48 hrs by Western blot analysis; type: cell-based
Summary of the method: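 Murine NIH3T3 cells, endogenous Hh pathway activated with the SMO agonist SAG (100 nM), co-treated with compound (1 μM), DMSO vehicle or GANT61 (5 μM) for 48 h. Endogenous GLI1 detected by Western blot with HSP90 as loading control. Reduction graded qualitatively, e.g. "+" weak, "NA" not affected.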

Daoy = assay: Antiproliferative activity against human DaOY cells assessed as reduction in cell viability incubated for 72 hrs by trypan blue or crystal violet staining based assay; type: functional
Summary of the method: (§1)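 IC50 in micromolar, fitted from triplicate experiments in human melanoma A375 and medulloblastoma DAOY cells.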

A-375 = assay: Antiproliferative activity against human A375 cells assessed as reduction in cell viability incubated for 72 hrs by trypan blue or crystal violet staining based assay; type: functional; details: A-375, 72 h; summary of the method: as §1

Row | SMILES | IC50 (A-375) | inhibition (NIH3T3) | IC50 (Daoy)
1 | O=C(NC(c1ccc(Cl)cc1Cl)c1ccc2cccnc2c1O)C1CCCCC1 (stereo not given) | 1010 nM | Active | 240 nM
2 | COc1ccc(CN2COc3c(ccc4cccnc34)C2)cc1 | 580 nM | Active | 870 nM
3 | c1ccc2c(c1)CCCC2N1COc2c(ccc3cccnc23)C1 (stereo not given) | 300 nM | Active | 600 nM
4 | O=C(NCc1ccc2c(OCc3ccccc3)ccnc2c1O)C1CCCCC1 | 550 nM | Active | 260 nM
5 | CCCC(=O)NC(c1ccc(N(CC)CC)cc1)c1cc(Cl)c2cccnc2c1O (stereo not given) | 130 nM | Active | 100 nM
6 | O=C(NCc1ccc2cccnc2c1O)C1CCCCC1 | 910 nM | Active | 720 nM
7 | c1cnc2c3c(ccc2c1)CN(C1CCCCC1)CO3 | 300 nM | Active | 500 nM
8 | c1cnc2c3c(ccc2c1)CN(C1CCCCCC1)CO3 | 880 nM | Active | 1200 nM
9 | c1cnc2c3c(ccc2c1)CN(CC1CCCCC1)CO3 | 380 nM | Active | 1000 nM
10 | COc1ccc(C(NC(C)=O)c2cc(Cl)c3cccnc3c2O)cc1OC (stereo not given) | 110 nM | Active | 210 nM
11 | Oc1c(C(NCCc2ccccc2)c2ccc(Cl)cc2Cl)ccc2cccnc12 (stereo not given) | 190 nM | Active | 150 nM
12 | CCCCOc1ccnc2c(O)c(CNC(=O)C3CCCCC3)ccc12 | 540 nM | Active | 510 nM
13 | CC1CCC(N2COc3c(ccc4cccnc34)C2)CC1 (stereo not given) | 420 nM | Active | 550 nM
14 | Clc1cnc2c3c(ccc2c1)CN(CCCN1CCOCC1)CO3 | 150 nM | Active | 1200 nM
15 | Fc1cnc2c3c(ccc2c1)CN(C1CCCCC1)CO3 | 500 nM | Active | 300 nM
16 | C1=C(CCN2COc3c(ccc4cccnc34)C2)CCCC1 | 120 nM | Active | 230 nM
17 | c1cnc2c3c(ccc2c1)CN(C1CCCCCCC1)CO3 | 280 nM | Active | 290 nM
18 | Oc1c(CNCCc2ccccc2)ccc2cccnc12 | 390 nM | Active | 330 nM
19 | COc1ccc(C(NC(=O)C(C)C)c2cc(Cl)c3cccnc3c2O)cc1OC (stereo not given) | 130 nM | Active | 100 nM
20 | Fc1cnc2c3c(ccc2c1)CN(CCc1ccccc1)CO3 | 1100 nM | Active | 1400 nM
21 | CCCCN1COc2c(ccc3cc(Cl)cnc23)C1 | 490 nM | Active | 380 nM
22 | c1ccc(CCN2COc3c(ccc4cccnc34)C2)cc1 | 130 nM | Active | 190 nM

Now from value to compound, other results behind:

Row | IC50 (A-375) | SMILES | inhibition (NIH3T3) | IC50 (Daoy)
23 | 1120 nM | CCCCC(=O)NC(c1ccc(Cl)cc1Cl)c1ccc2cccnc2c1O (stereo not given) | Active | 150 nM
24 | 320 nM | CCCCC(=O)NC(c1ccc(Cl)c(Cl)c1)c1ccc2cccnc2c1O (stereo not given) | Active | 100 nM
25 | 320 nM | O=C(NC(c1ccc(Cl)cc1Cl)c1ccc2cccnc2c1O)C1CCCC1 (stereo not given) | Active | 150 nM
26 | 130 nM | CCCC(=O)NC(c1ccc(OC)c(OC)c1)c1ccc2cccnc2c1O (stereo not given) | Active | 110 nM
27 | 710 nM | CCCCC(=O)NC(c1ccc(Cl)cc1)c1ccc2cccnc2c1O (stereo not given) | Active | 330 nM
28 | 100 nM | CCCC(=O)NC(c1ccccc1Cl)c1cc(Cl)c2cccnc2c1O (stereo not given) | Active | 100 nM
29 | 110 nM | CCCC(=O)NC(c1ccc(Cl)cc1Cl)c1ccc2cccnc2c1O (stereo not given) | Active | 190 nM
30 | 90 nM | CCCCC(=O)NC(c1cc(Cl)cc(Cl)c1)c1ccc2cccnc2c1O (stereo not given) | Active | 140 nM
31 | 120 nM | CCCC(=O)NC(c1ccc(C(C)C)cc1)c1cc(Cl)c2cccnc2c1O (stereo not given) | Active | 90 nM
32 | 120 nM | CCCC(=O)NC(c1ccc(Cl)cc1)c1cc(Cl)c2cccnc2c1O (stereo not given) | – | 100 nM
33 | 120 nM | CCCC(=O)NC(c1ccc(C)cc1)c1cc(Cl)c2cccnc2c1O (stereo not given) | Active | 100 nM
34 | 130 nM | CCCC(=O)NC(c1ccccc1)c1cc(Cl)c2cccnc2c1O (stereo not given) | – | 110 nM
